Assay [1] concerns the target T1, Nitric oxide synthase, inducible (Mus musculus) (UniProt P29477).
T1 sequence (whole entry): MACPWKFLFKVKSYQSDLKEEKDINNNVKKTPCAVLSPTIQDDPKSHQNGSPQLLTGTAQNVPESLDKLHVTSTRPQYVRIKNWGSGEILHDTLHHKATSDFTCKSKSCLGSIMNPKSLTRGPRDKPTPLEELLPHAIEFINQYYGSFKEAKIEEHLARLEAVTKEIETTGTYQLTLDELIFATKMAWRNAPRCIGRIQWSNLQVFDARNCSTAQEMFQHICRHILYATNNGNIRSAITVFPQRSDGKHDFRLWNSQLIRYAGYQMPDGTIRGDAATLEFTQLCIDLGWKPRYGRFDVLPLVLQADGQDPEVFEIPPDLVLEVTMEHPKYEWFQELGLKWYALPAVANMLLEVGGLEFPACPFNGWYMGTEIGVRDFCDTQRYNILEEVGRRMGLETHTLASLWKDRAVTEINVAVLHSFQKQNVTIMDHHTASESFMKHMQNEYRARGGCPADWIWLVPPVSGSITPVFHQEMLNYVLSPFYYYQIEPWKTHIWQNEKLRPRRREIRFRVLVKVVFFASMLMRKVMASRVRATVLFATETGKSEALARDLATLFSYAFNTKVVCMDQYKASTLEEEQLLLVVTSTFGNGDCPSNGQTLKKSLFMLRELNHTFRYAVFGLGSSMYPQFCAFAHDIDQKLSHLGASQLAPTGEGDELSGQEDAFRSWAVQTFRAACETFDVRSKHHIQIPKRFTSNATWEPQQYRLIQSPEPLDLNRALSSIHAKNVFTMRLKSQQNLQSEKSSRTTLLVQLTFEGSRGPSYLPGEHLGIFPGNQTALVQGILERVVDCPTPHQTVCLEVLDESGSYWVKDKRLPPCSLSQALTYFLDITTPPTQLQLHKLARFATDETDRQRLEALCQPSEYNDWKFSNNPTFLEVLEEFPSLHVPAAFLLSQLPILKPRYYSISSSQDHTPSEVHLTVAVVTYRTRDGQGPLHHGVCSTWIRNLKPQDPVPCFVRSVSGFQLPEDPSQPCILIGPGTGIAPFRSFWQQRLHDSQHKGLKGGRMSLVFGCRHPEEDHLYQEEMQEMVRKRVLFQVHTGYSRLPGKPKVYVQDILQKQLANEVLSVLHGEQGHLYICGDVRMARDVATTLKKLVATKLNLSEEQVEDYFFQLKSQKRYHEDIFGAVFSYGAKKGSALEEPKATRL
Briefly: Inhibition of iNOS in mouse RAW264.7 cells assessed as anti-inflammatory activity by measuring inhibition of LPS-induced nitric oxide production at 100 uM after 24 hrs. The class given is cell-based. The procedure, abridged: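 RAW 264.7 murine macrophages grown to confluence over 24 h, then held 4 h in serum-free DMEM. Compounds or vehicle (0.1% DMSO) were added with or without LPS (200 ng/mL) for 24 h. Supernatant nitrite was measured by Griess reagent, 10 min at room temperature, A550, against a sodium nitrite standard curve. Results are % inhibition versus vehicle plus LPS; Emax is taken at 100 μM; mean ± SE.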

Assay [2] deals with T2, Nitric oxide synthase, inducible (Mus musculus, UniProt P29477).
T2 sequence (P29477 whole entry): T1 sequence (whole entry)
The settings on record: raw264.7.

For 12 molecules, Emax and IC50 results are on record in ChEMBL document CHEMBL1821628, “Anti-inflammatory endiandric acid analogues from the roots of Beilschmiedia tsangii” (J Nat Prod, 2011).

SMILES strings stand for the structures.

As for `COc1cc([C@@H]2O[C@@H](c3cc(OC)c4c(c3)OCO4)[C@H](C)[C@H]2C)cc(O)c1OC` (relative stereo) [BEILSCHMINOL A], the Emax in assay [1] was 86.6%. In assay [2], this molecule had an IC50 of 51.5 µM. As to `COc1cc([C@@H]2O[C@@H](c3cc(OC)c4c(c3)OCO4)[C@H](C)[C@H]2C)cc(OC)c1OC` (relative stereo), the Emax in assay [1] was determined as 63.4%. The IC50 in assay [2] came to 49 µM. Regarding `N=C(N)NN` [PIMAGEDINE], the IC50 in assay [2] came out at 26.5 µM. In the case of `O=C(O)[C@@H]1C=C[C@@H]2C[C@H]3[C@H](Cc4ccc5c(c4)OCO5)[C@H]4C=C[C@@H]1[C@@H]2[C@H]43` (relative stereo) [TSANGIBEILIN B], the Emax in assay [1] was 96.1%. Also, in assay [2], half-maximal inhibition (IC50) was put at 42.3 µM. The corresponding values for `CC(C)CNC(=O)[C@H]1[C@H]2C=C[C@@H]3[C@@H]1C[C@H]1[C@H](CCCc4ccc5c(c4)OCO5)[C@@H]2[C@@H]31` (relative stereo) are 72.1% and 16.4 µM. The corresponding values for `O=C(O)/C=C/[C@H]1[C@@H]2C=C[C@@H]3[C@H]1C[C@H]1[C@H](CCCCCc4ccc5c(c4)OCO5)[C@H]2[C@@H]31` (relative stereo) are 91.4% and 39.6 µM. The corresponding values for `N=C(NCCC[C@H](N)C(=O)O)N[N+](=O)[O-]` [NITROARGININE] are 43.7% and 152 µM. With `O=C(O)[C@@H]1C=C[C@@H]2C[C@H]3[C@H](CCCc4ccc5c(c4)OCO5)[C@H]4C=C[C@@H]1[C@@H]2[C@H]43` (relative stereo) [TSANGIBEILIN A], the Emax in assay [1] stood at 96.9%. This molecule also returned a 50% inhibitory concentration (IC50) in assay [2] of 49.6 µM. The corresponding values for `O=C(O)[C@H]1[C@H]2C=C[C@@H]3[C@@H]1C[C@H]1[C@H](CCCc4ccc5c(c4)OCO5)[C@@H]2[C@@H]31` (relative stereo) are 77.9% and 58.2 µM.

On to `CC(C)CNC(=O)[C@@H]1C=C[C@@H]2C[C@H]3[C@H](Cc4ccc5c(c4)OCO5)[C@H]4C=C[C@@H]1[C@@H]2[C@H]43` (relative stereo) [ENDIANDRAMIDE A], for which, in assay [1], the Emax amounted to 97.3%. In assay [2], the IC50 is 9.59 µM.

As for `COc1cc([C@@H]2O[C@@H](c3cc(OC)c4c(c3)OCO4)[C@H](C)[C@H]2C)cc2c1OCO2` (relative stereo), the Emax in assay [1] was 65.6%. In assay [2], this molecule returned an IC50 of 52.5 µM. Regarding `COc1cc(C(=O)O[C@@H](c2cc(OC)c(OC)c(OC)c2)[C@H](C)C(C)=O)cc(OC)c1OC` [TSANGIN C], the Emax in assay [1] is 85.5%. In assay [2], this molecule registered an IC50 of 51.4 µM.

The term Emax denotes the size of the effect at its maximum, as opposed to the concentration needed. By IC50 is commonly meant the concentration that gives 50% inhibition.
